The RNAGym collection of RNA variant scans (doi:10.1126/science.aae0568)
Variants at the floor of the assay were thinned out.

B1: tRNA (parent)
chain: GUUCCGUUGGCGUAAUGGUAACGCGUCUCCCUCCUAAGGAGAAGACUGCGGGUUCGAGUCCCGUACGGAACG

Variants of: B1
Assay: yeast fitness relative to wild type (ratio to wild type); higher = fitter; tRNA-Arg(CCU), competitive growth, 37 C, YPD
How it was run: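 Gene amplicons from the start population and from each of six end populations were read by 100-nucleotide paired-end sequencing. Those end populations came from pooled Saccharomyces cerevisiae strains carrying tRNA-Arg(CCU) gene variants at the native locus, competed in YPD at 37°C for 24 hours. Fitness relative to wild type was worked out from changes in genotype frequencies. Genotypes needed ≥ 100 starting reads, and estimates < 0.5 were set to 0.5.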

Point of comparison: GUUCCGUUGGCGUAAUGGUAACGCGUCUCCCUCCUAAGAAGCAGACUGCGGGUUCGAGUCCCGUACGGAACG [G39A A42C], yeast fitness 0.646. Against it:
- GUUCCGUUGGCGUAAUGGUAACGCGUCUCCCUCCUAAGAAGAAGACUGCGGGAUCGAGUCCCGUACGGAACG [G39A U53A] — lower, 0.596
- GUUCCGUUGGCGUAAUGGUAACGCGUCUCCCUCCUAAGAAGAAGACUGCGGGUUCGAGUCCCCUACGGAACG [G39A G63C] — higher, 0.728
- GUUCCGUUGGCGUAAUGGUAACGCGUCUCCCUCCUAAGAAGAAGAAUGCGGGUUCGAGUCCCGUACGGAACG [G39A C46A] — higher, 1.01
- GUUCCGUUGGCGUAAUGGUAACGCGUCUCCCUCCUAAGAAGCAGACUGCGGGUUCGAGUCUCGUACGGAACG [G39A A42C C61U] — lower, 0.542
- GUUCCGUUGGCGUAAUGGUAACGCGUCUCCCUCCUAAGCAGCAGACUGCGGGUUCGAGUCCCGUACGGAACG [G39C A42C] — higher, 0.687
- GUUCCGUUGGCGUAAUGGUAACGCGUCUCCCUCCUAAGAAGAAGCCUGCGGGUUCGAGUCUCGUACGGAACG [G39A A45C C61U] — higher, 0.706
- GUUCCGUUGGCGUAAUGGUAACGCGUCUCCCUCCUAAGAAGAAGCCUGCGGGUUCGAGUCACGUACGGAACG [G39A A45C C61A] — lower, 0.618
- GUUCCGUUGGCGUAAUGGUAACGCGUCUCCCUCCUAAGAAGAUGACUGCGGGUUCGAGUCCCGUACGGAACG [G39A A43U] — higher, 0.811
- GUUCCGUUGGCGUAAUGGUAACGCGUCUCCCUCCUAAGAAGAUGAUUGCGGGUUCGAGUCCCGUACGGAACG [G39A A43U C46U] — lower, 0.574
- GUUCCGUUGGCGUAAUGGUAACGCGUCUCCCUCCUAAGAAGAAGACAGCGGGUUCGAGUCCCGUACGGAACG [G39A U47A] — higher, 0.89
- GUUCCGUUGGCGUAAUGGUAACGCGUCUCCCUCCUAAGAAGAAGACUGCGGGUUCCAGUCCCGUACGGAACG [G39A G56C] — lower, 0.603
- GUUCCGUUGGCGUAAUGGUAACGCGUCUCCCUCCUAAGAAGAAGACUGCGGGUUCAAGUCCCGUACGGAACG [G39A G56A] — higher, 0.914
- GUUCCGUUGGCGUAAUGGUAACGCGUCUCCCUCCUAAGCAGCAGCCUGCGGGUUCGAGUCCCGUACGGAACG [G39C A42C A45C] — lower, 0.538
- GUUCCGUUGGCGUAAUGGUAACGCGUCUCCCUCCUAAGAAGAAGACUGCGCGUUCGAGUCCCGUACGGAACG [G39A G51C] — lower, 0.562
- GUUCCGUUGGCGUAAUGGUAACGCGUCUCCCUCCUAAGAAGAAGACUGUGGGUUCGUGUCCCGUACGGAACG [G39A C49U A57U] — lower, 0.562
- GUUCCGUUGGCGUAAUGGUAACGCGUCUCCCUCCUAAGAAGAAGACUGAGGAUUCGAGUCCCAUACGGACCG [G39A C49A G52A G63A A70C] — lower, ≤ 0.5
- GUUCCGUUGGCGUAAUGGUAACGCGUCUCCCUCCUAAGAAGAAGACUGCGGCUUGGAGUCCCGUACGGAACG [G39A G52C C55G] — lower, 0.541
- GUUCCGUUGGCGUAAUGGUAACGCGUCUCCCUCCUAAGAAGAAGACUGUGGGUUCGAGUCCUGUACGGAACG [G39A C49U C62U] — higher, 0.664
- GUUCCGUUGGCGUAAUGGUAACGCGUCUCCCUCCUAAGAAGAAGACUGCGGGUUUGAGUCACGUACGGAACG [G39A C55U C61A] — lower, ≤ 0.5
- GUUCCGUUGGCGUAAUGGUAACGCGUCUCCCUCCUAAGAAGAAGACUGCGGGUACGAGUCCCGUACGGAACG [G39A U54A] — lower, 0.61
- GUUCCGUUGGCGUAAUGGUAACGCGUCUCCCUCCUAAGAAGAAGACUGCGGGUUCGUGUCCCGUACCGAACG [G39A A57U G67C] — lower, 0.555
- GUUCCGUUGGCGUAAUGGUAACGCGUCUCCCUCCUAAGAAGAAGACUGCGGGUUCGAGUCCCGUACGCAGCG [G39A G68C A70G] — lower, ≤ 0.5
- GUUCCGUUGGCGUAAUGGUAACGCGUCUCCCUCCUAAGAAGAAGACUGCGCGUUCGAGCCCCGUACGGAACG [G39A G51C U59C] — lower, ≤ 0.5
- GUUCCGUUGGCGUAAUGGUAACGCGUCUCCCUCCUAAGAAGAAGACUCCGGGUUCGAGUCCCGUACGGAACG [G39A G48C] — higher, 0.718
- GUUCCGUUGGCGUAAUGGUAACGCGUCUCCCUCCUAAGCAGACGACUGCGGGUUCGCGUCCCGUACGGAACG [G39C A43C A57C] — lower, 0.628
- GUUCCGUUGGCGUAAUGGUAACGCGUCUCCCUCCUAAUGAGAAGACUGCGGGUUCGAGUCCCGUACCGAACG [G38U G67C] — higher, 0.772
- GUUCCGUUGGCGUAAUGGUAACGCGUCUCCCUCCUAAGAAGAAGACUGCGGGAUCGAGUCCCGUACGCAACG [G39A U53A G68C] — lower, ≤ 0.5
- GUUCCGUUGGCGUAAUGGUAACGCGUCUCCCUCCUAAGAAGGAGACUGCGGGUUCGAGUCCCGUACGGAACG [G39A A42G] — higher, 0.811
- GUUCCGUUGGCGUAAUGGUAACGCGUCUCCCUCCUAAGAAGAAGACUGCGGGUUCGAGUCCCGUAUGGAGCG [G39A C66U A70G] — lower, 0.601
- GUUCCGUUGGCGUAAUGGUAACGCGUCUCCCUCCUAAGAAGAAGACUGGGGGUUCGAGUCCCGUACGGAACG [G39A C49G] — higher, 0.66
- GUUCCGUUGGCGUAAUGGUAACGCGUCUCCCUCCUAAGAAGAAGACUGAGGGUUCGAGUCCCGUACGGAACG [G39A C49A] — lower, 0.598
- GUUCCGUUGGCGUAAUGGUAACGCGUCUCCCUCCUAAGAAGAAGACUGGGGGUUCGAGUCCCGUACGGUACG [G39A C49G A69U] — lower, ≤ 0.5
- GUUCCGUUGGCGUAAUGGUAACGCGUCUCCCUCCUAAGCAGGAGACUGCGGGUUCGAGUCCCAUACGGAACG [G39C A42G G63A] — lower, ≤ 0.5
- GUUCCGUUGGCGUAAUGGUAACGCGUCUCCCUCCUAAGAAGAAAACUGCAGGUUCGAGUCCCGUACGGAACG [G39A G44A G50A] — lower, 0.607
- GUUCCGUUGGCGUAAUGGUAACGCGUCUCCCUCCUAAGAUGAAGACUGCGGGUUCGAGUCCCGUACGGAACG [G39A A40U] — higher, 1.19
- GUUCCGUUGGCGUAAUGGUAACGCGUCUCCCUCCUAAGCAGGUGACUGCGGGUUCGAGUCCUGUACGGUACG [G39C A42G A43U C62U A69U] — lower, ≤ 0.5
